{"data": "Measured values gathered from unrelated publications", "target": "Dual specificity protein kinase CLK4 (CLK4, Homo sapiens, UniProt Q9HAZ1)", "note": "Compare with care: the assays were run in different laboratories."}
{"Compound": "O=C(Nc1cccnn1)N1CCC(=Cc2cccc(Oc3ccc(C(F)(F)F)cn3)c2)CC1", "test": "cell-free assay, competition with immobilised ligand", "conditions": "1 µM", "quantity": "remaining binding", "value": "70%"}
{"Compound": "O=C1Nc2ccc(Cl)cc2C1=Cc1cc(Cl)c(O)c(Cl)c1", "test": "cell-free assay", "conditions": "0.5 µM", "quantity": "remaining signal", "value": "60.7%"}
{"Compound": "CCCOc1ccc([C@@H]2[C@@H](C(=O)O)[C@H](c3ccc4c(c3)OCO4)CN2CC(=O)Nc2c(CC)cccc2CC)cc1", "test": "cell-free assay, competition with immobilised ligand", "conditions": "1 µM", "quantity": "remaining binding", "value": "89%"}
{"Compound": "CCN(CC)CCNC(=O)c1c(C)[nH]c(/C=C2\\C(=O)Nc3ccc(F)cc32)c1C", "test": "cell-free assay", "conditions": "0.5 µM", "quantity": "remaining signal", "value": "26.3%"}
{"Compound": "CN(CCCC(F)(F)F)c1nccc(-c2cnn3ncccc23)n1", "test": "binding", "conditions": "1 µM", "quantity": "remaining binding", "value": "25%"}
{"Compound": "O=C1NC(=O)c2cc(Nc3ccc(F)cc3)c(Nc3ccc(F)cc3)cc21", "test": "cell-free assay", "conditions": "0.5 µM", "quantity": "remaining signal", "value": "88.6%"}
{"Compound": "COc1cc(-c2cc(-c3ccc(N4CCNCC4)cc3)cnc2C)cc(OC)c1OC", "test": "enzyme activity, inhibitor", "conditions": "0.1 µM", "quantity": "inhibition", "value": "1%"}
{"Compound": "CCOCCn1cc(C(=O)Nc2ccc(-n3nc(-c4cccnc4)cc3C(F)(F)F)cn2)ccc1=O", "test": "cell-free assay, competition with immobilised ligand", "conditions": "1 µM", "quantity": "remaining binding", "value": "100%"}
{"Compound": "Cc1cc(NC(=O)c2cccc3cc(-c4cccc5[nH]nc(N)c45)ccc23)ccc1F", "test": "enzyme activity, inhibitor", "conditions": "0.1 µM", "quantity": "activity vs control", "value": "90%"}
{"Compound": "Oc1cccc(-c2nc(N3CCOCC3)c3oc4ncccc4c3n2)c1", "test": "cell-free assay", "conditions": "0.5 µM", "quantity": "remaining signal", "value": "81.5%"}
{"Compound": "Cn1cncc1C1=CN(c2ncnc3[nH]cnc23)CCS1", "test": "enzyme activity, inhibitor, radiometric", "conditions": "50 nM", "quantity": "inhibition", "value": "27.1%"}
{"Compound": "NS(=O)(=O)c1cc(NC(=O)Cc2ccccc2)ccc1Oc1cccc(Cl)c1", "test": "cell-free assay, competition with immobilised ligand", "conditions": "1 µM", "quantity": "remaining binding", "value": "83%"}
{"Compound": "Cn1cnc(Br)c1C1=CN(c2ncnc3[nH]cnc23)CCS1", "test": "enzyme activity, inhibitor, radiometric", "conditions": "50 nM", "quantity": "inhibition", "value": "24%"}
{"Compound": "CCCCN(CCCC)C(=O)CN1C[C@@H](c2cc(OC)c3c(c2)OCO3)[C@H](C(=O)O)[C@H]1CC(C)(C)CCC", "test": "cell-free assay, competition with immobilised ligand", "conditions": "1 µM", "quantity": "remaining binding", "value": "72.4%"}
{"Compound": "CNC(=O)c1cc(Oc2ccc(NC(=O)Nc3ccc(Cl)c(C(F)(F)F)c3)cc2)ccn1", "test": "cell-free assay", "conditions": "0.5 µM", "quantity": "remaining signal", "value": "95.2%"}
{"Compound": "O=C(CSc1nc2nccnc2c(=O)n1CCc1ccccc1)Nc1nccs1", "test": "enzyme activity, inhibitor", "conditions": "10 µM", "quantity": "inhibition", "value": "5%"}
{"Compound": "O=C(Nc1cnn(-c2csc(C(=O)NC3COC3)c2)c1)Nc1c(F)cccc1Cl", "test": "enzyme activity, inhibitor", "conditions": "5 µM", "quantity": "remaining activity", "value": "93.2%"}
{"Compound": "CS(=O)(=O)N1CCCC(NC(=O)[C@H](CCC2CCCCC2)NC(=O)c2ccc(CNc3ncnc4c3nnn4-c3ccccc3)cc2)C1 (some centres unmarked)", "test": "cell-free assay, competition with immobilised ligand", "conditions": "0.1 µM", "quantity": "remaining binding", "value": "85%"}
{"Compound": "CC(C)(C)c1nc2c(s1)c1nc(N)ncc1c1ccc(NS(=O)(=O)c3c(F)cccc3F)c(F)c12", "test": "enzyme activity, inhibitor, radiometric", "conditions": "1 µM", "quantity": "remaining activity", "value": "81%"}
{"Compound": "Nc1ncnc2occ(-c3ccc(NC(=O)Nc4cc(C(F)(F)F)ccc4F)cc3)c12", "test": "cell-free assay, inhibitor", "conditions": "20 µM", "quantity": "remaining signal", "value": "5.8%"}
